Laboratory results taken from ChEMBL document CHEMBL1250434, “A novel achiral seco-cyclopropylpyrido[e]indolone (CPyI) analog of CC-1065 and the duocarmycins: synthesis, DNA interactions, in vivo anticancer and anti-parasitic evaluation” (Bioorg Med Chem, 2010).

Experiments:
Nucleic Acid = assay: Binding affinity to pUC18 DNA assessed as DNA alkylating activity after 5 hrs by thermal cleavage assay; format: nucleic-acid assay; conditions: Escherichia coli
How it was run: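 PCR probe from the 749–956 region of pUC18. DNA precipitated and lyophilised, then heated at 90 °C for 30 min in sodium citrate buffer (pH 7.2) to cleave at alkylated adenines. Fragments resolved by electrophoresis.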

L1210 = assay: Cytotoxicity against mouse L1210 cells after 3 days by MTT assay; format: functional, cell-based; conditions: L1210, 72 h
How it was run: (§1)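 Murine tumour cells under continuous drug exposure for 3 days. Growth inhibition measured by MTT assay. IC50 is the concentration inhibiting growth by 50%.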

[1] = Cytotoxicity against mouse B16F0 cells after 3 days by MTT assay; format: functional, cell-based; conditions: B16F0, 72 h; how it was run: as §1
Leishmania donovani = assay: Antimicrobial activity against promastigotes of Leishmania donovani assessed as inhibition of cell proliferation after 72 hrs by alamar blue assay; format: functional, organism-based
How it was run: (§2)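 Promastigotes at 5 × 10^4 cells/well in DME-L medium with 10% heat-inactivated FBS, hemin, xanthine and penicillin-streptomycin. Exposed to 0.03 nM to 64 µM compound for 72 h at 26 °C. Alamar blue added, incubated 15 h, dye reduction read by fluorescence ex 530/em 590 nm.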

Trypanosoma brucei = assay: Antimicrobial activity against procyclic form of Trypanosoma brucei 427 assessed as inhibition of cell proliferation after 72 hrs by alamar blue assay; format: functional, organism-based; conditions: Trypanosoma brucei, 427, 72 h
How it was run: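 T. brucei 427 procyclic forms grown in SDM 79 medium with 0.03 nM to 64 µM compound for 72 h at 26 °C. Proliferation read by Alamar blue reduction after a further 15 h, fluorescence ex 530/em 590 nm.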

Plasmodium falciparum = assay: Antimicrobial activity against Plasmodium falciparum infected in human erythrocytes assessed as growth inhibition; format: functional, organism-based
How it was run: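 P. falciparum grown in human erythrocytes at 3–5% hematocrit in complete medium. In vitro growth assay at six concentrations, in triplicate, in three independent experiments.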

Leishmania mexicana = assay: Antimicrobial activity against promastigotes of Leishmania mexicana assessed as inhibition of cell proliferation after 72 hrs by alamar blue assay; format: functional, organism-based; how it was run: as §2

Structure (SMILES)	Activity (Nucleic Acid)	IC50 (L1210)	IC50 [1]	IC50 (Leishmania donovani)	IC50 (Trypanosoma brucei)	IC50 (Plasmodium falciparum)	IC50 (Leishmania mexicana)
COc1cc2cc(C(=O)Nc3cc(N)c4ccccc4c3CCCl)[nH]c2c(OC)c1OC [CENTANAMYCIN]	Dose-dependent effect	55 nM	27 nM	13 nM	1.9 nM	1.8 nM	1020 nM
COc1c(O)c2c(c3cc(C(=O)N4CCc5c4c(O)c(OC)c4[nH]c(C(=O)N6C[C@H]7C[C@@]78C6=CC(=O)c6[nH]cc(C)c68)cc54)[nH]c13)CCN2C(N)=O [(+)-CC-1065]		0.03 nM					
COc1cc2cc(C(=O)N3CC(CCl)c4c3cc(O)c3ccccc43)[nH]c2c(OC)c1OC (centres undefined)			78 nM				
